Data reported in ChEMBL document CHEMBL4616714, “Discovery of CPI-1612: A Potent, Selective, and Orally Bioavailable EP300/CBP Histone Acetyltransferase Inhibitor” (ACS Med Chem Lett, 2020).
Calls of active or inactive are those of the source. The calls are words filed in the database; no cut-off is given here.

Experiments:
[1] = Volume of distribution at steady state in Beagle dog at 0.5 mg/kg, iv or 1 mg/kg, po measured upto 24 hrs by LC-MS/MS analysis; assay type: ADME, organism-based, Canis lupus familiaris; conditions: in vivo, read-out: Vdss
Summary of the method: (§1)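 Single-compound dog PK: 0.5 mg/kg IV and 1.0 mg/kg PO dosing. Clearance, Vss, half-life, oral F% and AUC/dose were derived from these arms.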

JeKo-1 [2] = test: Growth inhibition of human JeKo1 cells incubated for 72 hrs by Cell Titer-Glo luminescent cell viability assay; assay type: functional; conditions: JeKo-1, 72 h
[3] = Half life in Sprague-Dawley rat at 1 mg/kg, iv or 5 mg/kg, po measured upto 8 hrs by LC-MS/MS analysis; assay type: ADME, organism-based; conditions: in vivo
Summary of the method: (§2)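 Rat PK run as a single-compound experiment, dosed 1.0 mg/kg IV and 5.0 mg/kg PO. Clearance, Vss, half-life, F% and AUC/dose were derived from these arms.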

[4] = Half life in Beagle dog at 0.5 mg/kg, iv or 1 mg/kg, po measured upto 24 hrs by LC-MS/MS analysis; assay type: ADME, organism-based, Canis lupus familiaris; conditions: in vivo; summary of the method: as §1
Cytochrome P450 2D6 = Cytochrome P450 2D6 (Homo sapiens, UniProt P10635); test: Inhibition of CYP2D6 (unknown origin); assay type: ADME
[5] = Permeability of compound at 10 uM incubated for 4 hrs by LC-MS/MS based PAMPA method; assay type: ADME; conditions: read-out: permeability
Summary of the method: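 Single run per compound for each of the PAMPA, mouse plasma protein binding and mouse liver microsome clearance assays.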

[6] = Volume of distribution at steady state in CD-1 mouse at 1 mg/kg, iv or 5 mg/kg, po measured upto 8 hrs by LC-MS/MS analysis; assay type: ADME, organism-based; conditions: in vivo, read-out: Vdss
Summary of the method: (§3)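 Mouse PK run as a single-compound experiment, dosed 1 mg/kg IV and 5 mg/kg PO. Clearance, Vss, half-life, F% and AUC/dose were derived from these arms.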

Cytochrome P450 1A2 = molecular target: T1, Cytochrome P450 1A2 (Homo sapiens, UniProt P05177); test: Inhibition of CYP1A2 (unknown origin); assay type: ADME
T1 sequence (P05177 whole entry): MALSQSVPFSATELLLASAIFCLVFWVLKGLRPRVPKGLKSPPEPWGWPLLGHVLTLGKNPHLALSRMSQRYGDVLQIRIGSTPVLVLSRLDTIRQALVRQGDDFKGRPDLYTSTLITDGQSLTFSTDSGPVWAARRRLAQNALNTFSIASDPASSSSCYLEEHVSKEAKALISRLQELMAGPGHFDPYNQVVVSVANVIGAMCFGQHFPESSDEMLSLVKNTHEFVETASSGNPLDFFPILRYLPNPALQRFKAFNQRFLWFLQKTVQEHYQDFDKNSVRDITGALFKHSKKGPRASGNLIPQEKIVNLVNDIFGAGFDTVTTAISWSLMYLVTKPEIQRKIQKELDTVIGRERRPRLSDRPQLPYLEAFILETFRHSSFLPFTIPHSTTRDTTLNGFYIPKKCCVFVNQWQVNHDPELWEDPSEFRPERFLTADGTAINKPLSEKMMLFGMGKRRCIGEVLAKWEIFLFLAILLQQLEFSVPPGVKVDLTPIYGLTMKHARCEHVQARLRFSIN

[7] = Half life in CD-1 mouse at 1 mg/kg, iv or 5 mg/kg, po measured upto 8 hrs by LC-MS/MS analysis; assay type: ADME, organism-based; conditions: in vivo; summary of the method: as §3
Cytochrome P450 3A4 = Cytochrome P450 3A4 (Homo sapiens, UniProt P08684); test: Inhibition of CYP3A4 (unknown origin); assay type: ADME
[8] = molecular target: Histone acetyltransferase KAT7 (Homo sapiens) (UniProt O95251); test: Inhibition of MYST2 (unknown origin)
[9] = Clearance in Beagle dog at 0.5 mg/kg, iv or 1 mg/kg, po measured upto 24 hrs by LC-MS/MS analysis; assay type: ADME, organism-based, Canis lupus familiaris; conditions: in vivo; summary of the method: as §1
[10] = Clearance in Sprague-Dawley rat at 1 mg/kg, iv or 5 mg/kg, po measured upto 8 hrs by LC-MS/MS analysis; assay type: ADME, organism-based; conditions: in vivo; summary of the method: as §2
[11] = AUC/dose in Sprague-Dawley rat at 1 mg/kg, iv or 5 mg/kg, po measured upto 8 hrs by LC-MS/MS analysis; assay type: ADME, organism-based; conditions: in vivo; summary of the method: as §2
hERG (KCNH2) = hERG (KCNH2) (Homo sapiens, UniProt Q12809); test: Inhibition of human ERG at 10 uM
[12] = molecular target: Histone acetyltransferase KAT2A (Homo sapiens) (UniProt Q92830); test: Inhibition of GCN5L2 (unknown origin)
[13] = molecular target: Voltage-gated inwardly rectifying potassium channel KCNH2 (Homo sapiens, UniProt Q12809); test: Inhibition of human ERG
[14] = Ratio of drug level in brain to plasma in CD-1 mouse at 5 mg/kg, po measured upto 8 hrs by LC-MS/MS analysis; assay type: ADME, organism-based; conditions: read-out: BPR
Cytochrome P450 2C8 = molecular target: T2, Cytochrome P450 2C8 (Homo sapiens, UniProt P10632); test: Inhibition of CYP2C8 (unknown origin); assay type: ADME
T2 sequence (P10632 whole entry): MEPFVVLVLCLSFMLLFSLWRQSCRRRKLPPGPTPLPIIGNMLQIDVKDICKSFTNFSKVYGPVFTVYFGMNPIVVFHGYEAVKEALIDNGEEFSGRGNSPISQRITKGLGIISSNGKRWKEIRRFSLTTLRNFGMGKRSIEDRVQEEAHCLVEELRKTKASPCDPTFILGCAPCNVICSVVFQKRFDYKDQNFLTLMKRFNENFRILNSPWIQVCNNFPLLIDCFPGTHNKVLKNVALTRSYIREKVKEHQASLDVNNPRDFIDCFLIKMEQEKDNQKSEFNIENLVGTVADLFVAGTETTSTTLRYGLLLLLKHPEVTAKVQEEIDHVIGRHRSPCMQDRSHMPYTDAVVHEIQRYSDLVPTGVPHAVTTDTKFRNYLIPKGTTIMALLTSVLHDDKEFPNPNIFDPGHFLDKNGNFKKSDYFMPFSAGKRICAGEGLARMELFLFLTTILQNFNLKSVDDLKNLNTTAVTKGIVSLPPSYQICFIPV

JeKo-1 [15] = test: Antitumor activity in human JeKo1 cells xenografted in […] mouse assessed as reduction in H3K18 acetylation in tumor at 0.5 mg/kg, po administered bid and measured on day 26 by FACS analysis; assay type: functional, organism-based
Summary of the method: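 JEKO-1 mantle cell lymphoma xenograft dosed 0.5 mg/kg PO BID. Read-outs were tumour growth inhibition, plasma H3K27Ac and tumour H3K18Ac.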

[16] = molecular target: Histone acetyltransferase KAT2B (Homo sapiens) (UniProt Q92831); test: Inhibition of PCAF (unknown origin)
[17] = Clearance in CD-1 mouse at 1 mg/kg, iv or 5 mg/kg, po measured upto 8 hrs by LC-MS/MS analysis; assay type: ADME, organism-based; conditions: in vivo; summary of the method: as §3

Sequence of Cytochrome P450 2D6 (P10635 whole entry): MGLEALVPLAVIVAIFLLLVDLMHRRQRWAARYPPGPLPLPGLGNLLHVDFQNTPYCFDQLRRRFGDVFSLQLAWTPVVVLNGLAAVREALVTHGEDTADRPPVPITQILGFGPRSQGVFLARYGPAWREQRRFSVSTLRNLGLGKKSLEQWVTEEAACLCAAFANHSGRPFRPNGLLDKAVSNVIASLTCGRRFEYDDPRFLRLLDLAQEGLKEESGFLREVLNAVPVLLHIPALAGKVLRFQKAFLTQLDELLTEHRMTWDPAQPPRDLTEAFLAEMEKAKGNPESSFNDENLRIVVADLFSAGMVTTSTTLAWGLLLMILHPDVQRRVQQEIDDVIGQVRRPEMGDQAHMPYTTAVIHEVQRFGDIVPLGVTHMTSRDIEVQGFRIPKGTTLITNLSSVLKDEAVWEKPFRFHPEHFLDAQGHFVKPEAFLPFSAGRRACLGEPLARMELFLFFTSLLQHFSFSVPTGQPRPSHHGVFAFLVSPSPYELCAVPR
Sequence of Cytochrome P450 3A4 (P08684 whole entry): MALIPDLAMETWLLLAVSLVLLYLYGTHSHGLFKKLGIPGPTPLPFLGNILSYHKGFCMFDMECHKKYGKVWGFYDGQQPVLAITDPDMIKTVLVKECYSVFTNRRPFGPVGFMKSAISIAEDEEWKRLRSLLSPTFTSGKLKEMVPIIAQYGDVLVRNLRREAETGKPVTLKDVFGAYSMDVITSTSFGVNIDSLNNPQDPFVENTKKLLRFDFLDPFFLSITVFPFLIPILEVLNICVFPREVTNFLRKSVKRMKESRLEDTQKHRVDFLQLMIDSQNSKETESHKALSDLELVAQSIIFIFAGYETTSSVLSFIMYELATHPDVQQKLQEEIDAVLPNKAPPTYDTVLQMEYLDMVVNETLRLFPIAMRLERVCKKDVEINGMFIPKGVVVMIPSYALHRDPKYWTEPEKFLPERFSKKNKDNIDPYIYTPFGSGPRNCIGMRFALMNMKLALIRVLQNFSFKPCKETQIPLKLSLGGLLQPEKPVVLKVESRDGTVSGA
Sequence of hERG (KCNH2) (Q12809 whole entry): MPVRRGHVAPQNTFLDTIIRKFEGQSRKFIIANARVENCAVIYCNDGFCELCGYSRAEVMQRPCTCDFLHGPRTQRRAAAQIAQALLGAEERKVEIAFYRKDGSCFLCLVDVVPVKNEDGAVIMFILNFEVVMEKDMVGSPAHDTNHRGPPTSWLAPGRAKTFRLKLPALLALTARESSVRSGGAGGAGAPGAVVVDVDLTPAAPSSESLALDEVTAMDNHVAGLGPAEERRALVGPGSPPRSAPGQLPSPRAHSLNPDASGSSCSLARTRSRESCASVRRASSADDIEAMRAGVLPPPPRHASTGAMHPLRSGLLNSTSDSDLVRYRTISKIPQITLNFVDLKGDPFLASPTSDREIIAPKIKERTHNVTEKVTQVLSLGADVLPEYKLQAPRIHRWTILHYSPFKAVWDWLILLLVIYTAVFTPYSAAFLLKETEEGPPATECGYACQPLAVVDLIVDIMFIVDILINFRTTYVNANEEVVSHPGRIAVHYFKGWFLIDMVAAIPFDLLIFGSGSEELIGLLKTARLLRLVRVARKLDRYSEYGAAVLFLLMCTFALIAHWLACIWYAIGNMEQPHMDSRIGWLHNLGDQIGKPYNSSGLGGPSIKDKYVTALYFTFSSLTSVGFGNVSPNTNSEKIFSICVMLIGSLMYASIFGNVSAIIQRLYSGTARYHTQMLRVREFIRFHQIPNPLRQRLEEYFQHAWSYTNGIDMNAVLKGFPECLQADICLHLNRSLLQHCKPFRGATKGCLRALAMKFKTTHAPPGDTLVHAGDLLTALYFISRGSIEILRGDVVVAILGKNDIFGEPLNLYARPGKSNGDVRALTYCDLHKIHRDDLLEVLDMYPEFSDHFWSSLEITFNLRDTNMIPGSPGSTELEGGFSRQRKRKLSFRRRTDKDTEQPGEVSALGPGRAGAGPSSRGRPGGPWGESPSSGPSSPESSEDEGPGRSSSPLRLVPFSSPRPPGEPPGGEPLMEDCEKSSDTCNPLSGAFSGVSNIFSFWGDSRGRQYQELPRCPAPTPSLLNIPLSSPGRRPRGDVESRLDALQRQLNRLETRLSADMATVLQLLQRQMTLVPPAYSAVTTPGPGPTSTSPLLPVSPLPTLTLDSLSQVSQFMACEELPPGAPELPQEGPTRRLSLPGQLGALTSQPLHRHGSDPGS
Sequence of Voltage-gated inwardly rectifying potassium channel KCNH2 (Q12809 whole entry): as above
Sequence of Histone acetyltransferase KAT7 (Homo sapiens) (O95251 whole entry): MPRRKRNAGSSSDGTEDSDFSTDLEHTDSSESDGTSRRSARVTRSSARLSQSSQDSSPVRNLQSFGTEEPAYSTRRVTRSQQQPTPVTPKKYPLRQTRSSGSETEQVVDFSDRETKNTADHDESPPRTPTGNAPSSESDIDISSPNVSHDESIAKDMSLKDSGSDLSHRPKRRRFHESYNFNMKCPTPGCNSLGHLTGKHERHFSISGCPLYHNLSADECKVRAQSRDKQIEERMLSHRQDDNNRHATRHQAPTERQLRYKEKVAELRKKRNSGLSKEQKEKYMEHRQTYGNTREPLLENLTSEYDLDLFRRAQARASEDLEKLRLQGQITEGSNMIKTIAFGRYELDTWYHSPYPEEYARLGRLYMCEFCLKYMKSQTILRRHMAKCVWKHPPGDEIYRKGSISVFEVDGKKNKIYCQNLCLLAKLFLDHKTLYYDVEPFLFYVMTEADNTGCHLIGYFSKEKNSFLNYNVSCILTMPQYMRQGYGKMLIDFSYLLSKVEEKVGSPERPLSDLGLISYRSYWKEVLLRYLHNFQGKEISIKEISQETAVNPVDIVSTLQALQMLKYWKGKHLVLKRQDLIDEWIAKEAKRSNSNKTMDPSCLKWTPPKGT
Sequence of Histone acetyltransferase KAT2A (Homo sapiens) (Q92830 2-837 limits assumed): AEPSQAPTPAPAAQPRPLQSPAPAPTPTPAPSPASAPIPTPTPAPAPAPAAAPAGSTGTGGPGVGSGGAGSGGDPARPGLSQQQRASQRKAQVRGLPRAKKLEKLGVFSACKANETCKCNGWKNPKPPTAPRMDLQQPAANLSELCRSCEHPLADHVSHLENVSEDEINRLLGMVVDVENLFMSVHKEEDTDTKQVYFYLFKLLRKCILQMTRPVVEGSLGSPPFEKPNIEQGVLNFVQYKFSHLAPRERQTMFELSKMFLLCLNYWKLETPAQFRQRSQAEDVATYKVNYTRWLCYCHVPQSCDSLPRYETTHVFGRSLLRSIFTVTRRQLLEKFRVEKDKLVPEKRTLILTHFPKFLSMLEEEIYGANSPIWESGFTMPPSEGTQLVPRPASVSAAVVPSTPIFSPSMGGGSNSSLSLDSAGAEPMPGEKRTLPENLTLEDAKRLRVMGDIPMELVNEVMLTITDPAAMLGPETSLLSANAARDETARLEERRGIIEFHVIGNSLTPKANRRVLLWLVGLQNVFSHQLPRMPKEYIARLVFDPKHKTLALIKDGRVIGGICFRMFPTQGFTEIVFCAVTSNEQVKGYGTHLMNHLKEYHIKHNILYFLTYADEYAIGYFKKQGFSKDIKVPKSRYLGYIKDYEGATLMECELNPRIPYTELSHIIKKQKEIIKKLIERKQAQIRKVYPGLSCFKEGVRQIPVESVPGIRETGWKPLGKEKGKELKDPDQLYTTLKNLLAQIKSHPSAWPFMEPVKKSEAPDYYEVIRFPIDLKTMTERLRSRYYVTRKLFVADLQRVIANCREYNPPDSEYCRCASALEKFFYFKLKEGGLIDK

C[C@H](CN[C@@H](C(=O)Nc1ccc(-c2cnn(C)c2)cn1)c1ccccc1)c1ccc(C#N)cc1
Vd [1]: 3.7 L/kg | GI50 (JeKo-1 [2]): < 0.0079 µM | half-life [3]: 1.2 h | half-life [4]: 5.5 h | IC50 (Cytochrome P450 2D6): 34 µM | Papp at 4 h, 10 µM [5]: 1.19 ×10⁻⁶ cm/s | Vd [6]: 2 L/kg | IC50 (Cytochrome P450 1A2): > 50 µM | half-life [7]: 0.98 h | IC50 (Cytochrome P450 3A4): > 50 µM | inhibition [8]: inactive | clearance [9]: 7 mL/min/kg | clearance [10]: 43.3 mL/min/kg | AUC/dose [11]: 35.6 ng·h/mL | inhibition at 10 µM (hERG (KCNH2)): 9.2% | inhibition [12]: inactive | IC50 [13]: 10.4 µM | Kp at 8 h [14]: 0.35 | IC50 (Cytochrome P450 2C8): 1.9 µM | Activity (JeKo-1 [15]): Active | inhibition [16]: inactive | clearance [17]: 63.3 mL/min/kg
